Read-outs that look alike come from different tables or passages of the source.
Legend:
Format in all cases: binding
human thrombus = target: T1, human thrombus (Homo sapiens, UniProt P00488); assay: Autoradiography of ex vivo human thrombus sections with blocking; settings: human explanted thrombus sections; 5 μM co-incubated
T1 sequence (P00488 39-732 limits assumed): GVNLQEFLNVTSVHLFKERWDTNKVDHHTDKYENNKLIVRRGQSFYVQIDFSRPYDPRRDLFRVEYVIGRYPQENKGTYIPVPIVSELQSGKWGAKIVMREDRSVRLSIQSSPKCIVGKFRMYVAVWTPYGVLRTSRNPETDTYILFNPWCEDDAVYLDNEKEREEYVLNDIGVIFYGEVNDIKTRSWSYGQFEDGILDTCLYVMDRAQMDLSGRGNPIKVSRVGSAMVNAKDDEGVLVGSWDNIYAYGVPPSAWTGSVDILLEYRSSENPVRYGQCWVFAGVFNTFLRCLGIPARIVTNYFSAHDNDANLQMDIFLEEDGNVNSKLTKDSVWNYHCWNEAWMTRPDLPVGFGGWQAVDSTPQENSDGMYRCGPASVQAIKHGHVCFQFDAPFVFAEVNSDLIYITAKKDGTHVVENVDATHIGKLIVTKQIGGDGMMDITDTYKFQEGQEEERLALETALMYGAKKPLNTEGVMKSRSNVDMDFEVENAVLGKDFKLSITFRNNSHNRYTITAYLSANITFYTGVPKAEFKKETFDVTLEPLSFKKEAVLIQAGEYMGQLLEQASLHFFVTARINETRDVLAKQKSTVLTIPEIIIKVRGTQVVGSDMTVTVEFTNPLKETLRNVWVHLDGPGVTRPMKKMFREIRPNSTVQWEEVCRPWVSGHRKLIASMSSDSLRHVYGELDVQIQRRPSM
Method in brief: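 Paraffin-embedded cross-sections of ex vivo human thrombi (n = 3) were de-paraffinised, rehydrated and incubated 2 h at 37°C with 18F-tracer alone or co-incubated with unlabelled tracer, scrambled peptide or iodoacetamide (each 5 μM), in quadruplicate. Slides were washed twice in phosphate buffer, air-dried and exposed to a phosphor screen. Equal ROIs gave greyscale pixel intensity; %SB = tracer-only minus inhibitor-section activity.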

rodent carotid thrombus = target: T2, rodent carotid thrombus (Rattus norvegicus, UniProt O08619); settings: rodent explanted thrombus sections; 5 μM co-incubated
T2 sequence (O08619 39-732 limits assumed): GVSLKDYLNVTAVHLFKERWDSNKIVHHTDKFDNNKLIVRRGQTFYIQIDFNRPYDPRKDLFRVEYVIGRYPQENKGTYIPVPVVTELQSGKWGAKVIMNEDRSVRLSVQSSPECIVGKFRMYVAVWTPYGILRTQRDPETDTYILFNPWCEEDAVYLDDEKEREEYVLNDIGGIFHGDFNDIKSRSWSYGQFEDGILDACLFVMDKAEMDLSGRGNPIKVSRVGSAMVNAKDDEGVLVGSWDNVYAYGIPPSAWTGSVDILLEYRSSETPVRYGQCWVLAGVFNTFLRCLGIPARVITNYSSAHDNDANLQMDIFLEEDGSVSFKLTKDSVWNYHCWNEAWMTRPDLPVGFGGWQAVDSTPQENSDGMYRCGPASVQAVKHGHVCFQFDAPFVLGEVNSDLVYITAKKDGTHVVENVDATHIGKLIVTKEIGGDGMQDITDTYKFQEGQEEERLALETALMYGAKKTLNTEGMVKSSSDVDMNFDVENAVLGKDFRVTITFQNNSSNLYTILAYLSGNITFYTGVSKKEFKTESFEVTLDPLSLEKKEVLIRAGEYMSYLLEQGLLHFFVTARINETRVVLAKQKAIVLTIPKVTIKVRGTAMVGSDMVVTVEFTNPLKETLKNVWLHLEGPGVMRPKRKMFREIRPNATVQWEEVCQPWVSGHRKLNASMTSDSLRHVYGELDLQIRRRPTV
Method in brief: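 Thrombosed left common carotid (ferric chloride model) was harvested from one rat after sacrifice. Sections were de-paraffinised, rehydrated and incubated 2 h at 37°C with 18F-tracer alone or with 5 μM unlabelled tracer, scrambled peptide or iodoacetamide. They were then washed, dried and exposed to a phosphor screen. Greyscale intensity was read in equal ROIs; %SB = tracer-only minus inhibitor sections.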

Factor XIIIa = target: T3, Factor XIIIa (Homo sapiens, UniProt P00488); settings: co-infusion of iodoacetamide 10 mg/mL, n = 10
T3 sequence (P00488 39-732 limits assumed): T1 sequence (P00488 39-732 limits assumed)
Method in brief: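 Native blood from healthy male volunteers was pumped at 10 mL/min for 5 min through three 37°C chambers over porcine aortic strips (intima removed), at 212 s−1 (low shear) or 1690 s−1 (high shear), then flushed with saline. Tracer was infused at 4.6 ± 0.5 MBq/mL, or 5.5 ± 0.9 MBq/mL with 10 mg/mL iodoacetamide. Strips were scanned by NanoPET/CT; equal thrombus VOIs (kBq/mL) were divided by infused MBq.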

## NC(=O)CI [iodoacetamide, Iodoacetamide]
Human thrombus
  Effect on 18F-ENC2015 uptake (autoradiography): no effect
Rodent carotid thrombus
  Effect on 18F-ENC2015 uptake (autoradiography): no effect
Factor XIIIa; high shear thrombi
  Reduction of 18F-ENC2015 thrombus binding: 87%
Factor XIIIa; low shear thrombi
  Reduction of 18F-ENC2015 thrombus binding: 88%
